LYPLA1 inh: LYPLA1 (human) inhibition in PME1 counter-screen; hit rate 0.16% among 320,000; inhibition, % at 5.9 µM; O75608; recombinant LYPLA1, FP-Rh probe fluorescence polarization;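 active = inhibition above the mean of all tested compounds plus 3 SD, set per campaign, cut at about 14% in these data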;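 also: inhibitors block serine hydrolase probe labeling of LYPLA1 so polarization falls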
Target sequence (O75608 whole entry, looked up): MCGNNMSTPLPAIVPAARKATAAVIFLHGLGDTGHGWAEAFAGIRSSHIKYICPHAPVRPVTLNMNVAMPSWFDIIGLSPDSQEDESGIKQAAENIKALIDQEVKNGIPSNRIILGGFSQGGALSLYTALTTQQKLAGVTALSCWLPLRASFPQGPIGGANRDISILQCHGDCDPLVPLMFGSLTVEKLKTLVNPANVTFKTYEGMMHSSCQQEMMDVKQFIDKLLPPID
PME-1 inh: PME-1 (human) inhibition; Q9Y570; recombinant PME-1, FP-Rh probe fluorescence polarization; inhibition, % at 5.9 µM; hit rate 0.53% among 320,000; AID 2130;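 active = inhibition above the campaign mean of all compounds plus 3 SD, cut at about 26% in these data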;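 also: competitive labeling of PME-1 active site by serine hydrolase directed probe; inhibitors block probe labeling so polarization falls and inhibition rises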
proCasp3 act: procaspase-3 (human) activation | recombinant procaspase-3 D3A, Ac-DEVD-pNA absorbance 405 nm | hit rate 0.11% among 330,000 | activation, % at 8.5 µM;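 active = activation above the mean of all tested compounds plus 3 SD, cut at about 21% in these data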
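Assay system: Autoprocessing-dead procaspase-3 D3A mutant enzyme; also added: Ac-DEVD-pNA; doses: one concentration, 8.5 µM nominal, 0.8% DMSO; times: 1 h compound preincubation, 2 h substrate hydrolysis at 25 °C; technique: 405 nm absorbance of p-nitroaniline, reads at 0 and 120 min; measure: % activation between DMSO and enzyme-spiked controls; repeats: single replicate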
procasp7 counter: activates human procaspase-7, counter-screen for procaspase-3 activators. hit rate 0.093% among 330,000. activation, % at 8.5 µM. AID 463210. P55210. recombinant procaspase-7, Ac-DEVD-pNA absorbance 405 nm; D23A/D198A/D206A triple mutant, cannot self-cleave; scale: DMSO 0, 5 µM enzyme 100;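 active = percent activation above the screen-wide mean plus 3 SD, cut at about 25% in these data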
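Assay system: Uncleavable procaspase-7 mutant enzyme; Input: 2 µM procaspase-7 mutant as dispensed; Also added: DEVD-pNA substrate; Medium: Zinc-free HEPES pH 7.4 with 300 mM NaCl, 0.01% Triton X-100; Timing: 1 h compound preincubation, 2 h substrate cleavage, 25 °C; Measured by: Epi-absorbance of released pNA at 405 nm, two timepoints.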
Fam108B inh: counter-screen for RBBP9 inhibitors: inhibitors of mouse Fam108B. recombinant Fam108B, FP-Rh probe fluorescence polarization. inhibition, % at 9.51 µM. hit rate 0.33% among 300,000. AID 1947;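 active = inhibition above the screen mean inhibition plus 3 SD, computed separately per campaign, cut at about 18% in these data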;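 also: inhibitors lower polarization as less probe binds the enzyme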
LYPLA2 counter: blocks human lysophospholipase 2, a PME1 counter-screen | O95372 | recombinant LYPLA2, FP-Rh probe fluorescence polarization | inhibition, % at 5.9 µM | hit rate 0.38% among 320,000;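 active = inhibition above the screen-wide mean plus 3 SD, limit set per campaign, cut at about 26% in these data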
Target sequence (O95372 whole entry, looked up): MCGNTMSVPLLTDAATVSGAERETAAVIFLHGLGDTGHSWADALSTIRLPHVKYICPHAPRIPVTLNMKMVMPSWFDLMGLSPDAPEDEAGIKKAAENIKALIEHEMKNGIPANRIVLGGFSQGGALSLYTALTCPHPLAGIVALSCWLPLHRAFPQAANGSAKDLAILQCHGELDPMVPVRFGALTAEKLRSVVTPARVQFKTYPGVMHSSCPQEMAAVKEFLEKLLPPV
proCasp7 act trip: counter-screen: procaspase-7 (human) activation in triplicate | shares compounds with proCasp3 act | recombinant procaspase-7, Ac-DEVD-pNA absorbance; asp23/198/206-to-Ala mutant, cannot self-cleave | activation, % at 8.5 µM | 210 tested, under 10 active;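 active = mean activation above a set limit taken from an earlier procaspase-7 screen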
proCasp3 confirm: confirmation of human procaspase-3 activators | shares compounds with proCasp3 act | recombinant PC-3 D3A, Ac-DEVD-pNA absorbance 405 nm; 100% is higher-enzyme control | activation, % at 8.5 µM | hit rate 10% among 210 | AID 488954;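 active = mean activation above a set limit carried over from the earlier primary screen, cut at about 22% in these data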
A number is an active result; – = inactive; · = no result shown. Most compounds without a hit are left out; they make up all but 1% or so of the library.

SMILES	LYPLA1 inh	PME-1 inh	proCasp3 act	procasp7 counter	Fam108B inh	LYPLA2 counter	proCasp7 act trip	proCasp3 confirm
O=C1OCCN1C(=O)[C@H]1[C@H](c2ccc(Cl)cc2)C(c2cccc(Cl)c2)=NN1c1ccccc1	–	–	23	–	–	–	–	–
COc1ccc(S(=O)(=O)n2nc(C)cc2C)cc1OC	–	–	–	–	–	–	·	·
CCCCn1c(=O)nc2n(-c3ccc(C)cc3)c3ccccc3cc-2c1=O	–	–	–	–	–	–	·	·
CC1CC(C)(C)CC2(C1)NC(=O)N(CC(=O)Nc1ccc3[nH]c(=O)[nH]c3c1)C2=O (stereo not given)	–	–	37	–	·	–	–	–
COc1cc(OC)c(N(C)S(=O)(=O)c2cccc(C(=O)OCC(=O)c3c[nH]c4ccccc34)c2)cc1Cl	–	–	–	–	–	–	·	·
Cc1cccc(C2=NN(c3ccccc3)[C@H](CO)[C@H]2c2ccc(F)cc2)c1	·	·	25	–	·	·	–	–
COc1cccc(-c2nc(Oc3cccc(C)c3C)c3ccccc3n2)c1O	–	–	–	–	–	–	·	·
C=CCN(c1ccccc1OC)S(=O)(=O)c1cccc(C(=O)OCC(=O)c2c[nH]c3ccccc23)c1	–	–	22	–	–	–	–	–
O=C(Cn1c2ccccc2c(=O)c2ccccc21)Nc1ccccc1F	–	–	28	–	–	–	–	–
Cc1ccc(/C=N/NC(=O)c2nnn(-c3nonc3N)c2CSc2ccc(Cl)cc2)o1	–	–	–	–	–	–	·	·
Cc1ccc(OP(=O)(Nc2c(C)n(C)n(-c3ccccc3)c2=O)Oc2ccc(C)cc2)cc1	–	–	–	–	–	–	·	·
OC[C@@H]1[C@@H](c2ccc(Cl)cc2)C(c2ccc(F)cc2)=NN1c1ccccc1	·	·	24	–	·	·	–	–
Cc1cc(=O)c2cc(C(=O)c3ccccc3)ccc2[nH]1	–	–	–	–	–	–	·	·
Cc1[nH]c2ccccc2c1/C=N/n1cnnc1	–	–	–	–	–	–	·	·
O=C(Nc1ccc(C(F)(F)F)cc1)N1CCN(c2ccnc3cc(Cl)ccc23)CC1	–	–	–	–	–	–	·	·
NC(=O)c1c(NC(=O)c2ccccc2F)sc2c1CCCC2	–	–	37	–	–	–	–	–
Cc1ccc(-c2cc(C(F)(F)F)c(C#N)c(SCCC#N)n2)o1	–	–	22	–	–	–	41	52
O=C1OCCN1C(=O)[C@H]1[C@H](c2ccc(Cl)cc2)C(c2ccccc2)=NN1c1ccc(Br)cc1	·	·	28	–	·	·	–	–
CCCCn1c(N)c(N(CCC(C)C)C(=O)c2[nH]c(C)c(C(=O)OCC)c2C)c(=O)[nH]c1=O	–	–	–	–	–	–	·	·
O=C(Cn1c(=O)cnc2ccccc21)N1CCN(S(=O)(=O)c2ccccc2Br)CC1	–	–	–	–	–	–	·	·
COc1ccc(NC(=O)CCc2nc3ccccc3c(=O)[nH]2)cc1S(=O)(=O)N1CCCCC1	·	·	–	–	·	·	·	·
Cc1cccc(C2=NN(c3ccc(Br)cc3)[C@@H](C(=O)N3CCOC3=O)[C@@H]2c2ccc(Cl)cc2)c1	·	·	23	–	·	·	–	–
Cc1cc(C)c(C#N)c(SCc2nc3ccccc3[nH]2)n1	–	29	156	–	–	–	–	–
Cc1c(O)ccc2c(CN3CCOCC3)cc(=O)oc12	–	–	21	–	–	–	–	–
Cc1cc2c(NC(=O)Nc3ccc(C(C)(C)C)cc3)cccc2nn1	–	–	–	–	–	–	·	·
SMILES	LYPLA1 inh	PME-1 inh	proCasp3 act	procasp7 counter	Fam108B inh	LYPLA2 counter	proCasp7 act trip	proCasp3 confirm
COc1ccccc1OCCCCNC(C)(C)C	–	–	26	–	–	–	–	–
CCCCn1nc(C(=O)N(C)C2CCCCC2)c2ccccc2c1=O	–	–	22	–	·	–	–	–
Cn1c(-c2ccc(C=O)s2)nc2c3ccccc3c3ccccc3c21	–	–	46	–	–	–	–	–
CC(=O)c1cccc(NS(=O)(=O)c2ccc(N/C=C\C(=O)c3ccc(C)cc3)cc2)c1	–	–	38	–	–	–	–	–
O=C1c2ccc(Oc3ccc([N+](=O)[O-])cc3)cc2C(=O)N1CCO	–	–	–	–	–	–	·	·
O=C(Nc1cccc(F)c1)N1CCN(C(=O)c2ccco2)CC1	–	–	–	–	–	–	·	·
COC(=O)Cn1c(=NC(=O)c2cc(-c3cccs3)nc3ccccc23)sc2cc(S(N)(=O)=O)ccc21	–	–	78	–	–	–	–	–
Cc1cccc2c(=O)c(C(=O)NCCc3ccccc3)c[nH]c12	–	–	–	–	–	–	·	·
Cc1cccc(C2=NN(c3ccccc3)[C@H](CO)[C@H]2c2ccc(Cl)cc2)c1	·	·	–	–	·	·	·	·
CCCCn1c(N)c(N(CC(C)C)C(=O)C2CC(=O)N(c3ccc(C)cc3)C2)c(=O)[nH]c1=O (stereo not given)	–	–	22	–	–	–	–	–
COc1ccc(CCC(=O)OCC(=O)N(CC(C)C)c2c(N)n(Cc3ccccc3)c(=O)[nH]c2=O)cc1	–	–	–	–	–	–	·	·
O=C(c1cccc(F)c1)N1CCN(c2cccc(Cl)c2)CC1	–	–	–	–	–	–	·	·
CCOc1ccccc1NC(=O)COc1coc(CN2CCc3ccccc3C2)cc1=O	–	–	22	–	–	–	–	–
C[C@H](CO)N1C[C@H](C)[C@@H](CN(C)S(C)(=O)=O)Oc2ccc(NC(=O)C3CC3)cc2C1=O	·	·	–	–	·	·	·	·
Cc1cc(=O)oc2cc(O)ccc12	–	–	24	–	–	–	–	–
COc1ccc(N=C2NC(=O)/C(=C/c3ccc(O)c(OC)c3)S2)cc1	–	–	–	–	–	–	·	·
Cc1cc(C)c(C#N)c(SCc2nnc(-c3ccccc3)o2)n1	–	–	125	–	–	–	–	–
COc1ccc(CNC(=O)C(c2ccccc2F)N(C(=O)c2csnn2)C2CC2)cc1 (stereo not given)	–	–	–	–	–	–	·	·
COc1cccc(NC(=O)CN(C)C(=O)C23CC4CC(CC(Cl)(C4)C2)C3)c1	–	–	–	–	·	–	·	·
COc1ccc2oc(C(=O)OCC(=O)Nc3cc(S(=O)(=O)N4CCOCC4)ccc3OC)c(C)c2c1	–	–	22	–	–	–	–	–
COC1OC(COC(=O)c2ccccc2)C(OC(=O)c2ccccc2)C1OC(=O)c1ccccc1 (stereo not given)	–	–	–	–	–	–	·	·

From PubChem
